Experimental data reported in ChEMBL document CHEMBL1155958, “Inhibition of oxidative metabolism of tocopherols with omega-N-heterocyclic derivatives of vitamin E” (Bioorg Med Chem, 2008).
Each block holds one molecule with its values, some of them ahead of it. Activity calls are given as the source filed them. No cut-off for these calls is given here.

What was measured:
[1] = target: T1, Cytochrome P450 4F2 (Homo sapiens, UniProt P78329); test: Inhibition of CYP4F2-mediated gamma-tocopherol metabolism in human HepG2/C3A cells at 1 uM preincubated for 6 hrs and continued for 24 hrs; type: cell-based
T1 sequence (P78329 whole entry): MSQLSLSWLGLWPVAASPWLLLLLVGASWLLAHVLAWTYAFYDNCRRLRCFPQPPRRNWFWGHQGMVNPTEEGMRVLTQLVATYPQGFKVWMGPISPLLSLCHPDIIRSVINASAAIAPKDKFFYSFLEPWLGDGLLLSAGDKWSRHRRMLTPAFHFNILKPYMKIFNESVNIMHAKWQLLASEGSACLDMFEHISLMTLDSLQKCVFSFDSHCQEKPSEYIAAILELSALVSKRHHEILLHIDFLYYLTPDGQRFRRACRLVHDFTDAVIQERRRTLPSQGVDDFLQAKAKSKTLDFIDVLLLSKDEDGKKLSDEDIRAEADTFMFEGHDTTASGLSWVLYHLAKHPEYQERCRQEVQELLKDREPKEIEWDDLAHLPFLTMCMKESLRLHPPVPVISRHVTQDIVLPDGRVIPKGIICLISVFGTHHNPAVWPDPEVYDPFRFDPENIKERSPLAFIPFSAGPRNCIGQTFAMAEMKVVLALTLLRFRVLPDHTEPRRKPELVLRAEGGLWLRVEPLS
Procedure, shortened: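 Confluent HepG2/C3A monolayers exposed to 1 µM inhibitor for 6 hr. Then incubated 24 hr in medium with 25 µM γ-tocopherol, inhibitor not replaced. Medium carboxychromanol metabolites measured by GC-MS against d9-α-CEHC internal standard.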

[2] = test system: Mus musculus; test: Enrichment in delta-tocopherol in FVB/N mouse liver assessed as doubling in delta-tocopherol/alpha-tocopherol ratio at 500 mg/kg in delta-tocopherol rich diet for 10 days; type: functional, organism-based; parameters: dose 500 mg/kg
[3] = target: T1, Cytochrome P450 4F2; test: Inhibition of CYP4F2-mediated gamma-tocopherol metabolism in human HepG2/C3A cells preincubated for 4 hrs and continued for 48 hrs; type: cell-based; conditions: for Activity: human, hepg2/c3a, 48 h
Procedure, shortened: (§1)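 Confluent HepG2/C3A monolayers pre-incubated 4 hr with inhibitor (ethanol stock) or ethanol vehicle. Medium then replaced with fresh medium containing γ-tocopherol, 25 µM final, plus inhibitor again. After 48 hr, medium analysed by GC-MS for 3'- and 5'-carboxychromanols, with d9-α-CEHC internal standard. Results given as percent inhibition, means and standard deviation.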

[4] = target: T2, Cytochrome P450 3A4 (Homo sapiens, UniProt P08684); test: Inhibition of CYP3A4 in human HepG2/C3A cells assessed as testosterone-6-hydroxylase activity; type: ADME, cell-based
T2 sequence (P08684 whole entry): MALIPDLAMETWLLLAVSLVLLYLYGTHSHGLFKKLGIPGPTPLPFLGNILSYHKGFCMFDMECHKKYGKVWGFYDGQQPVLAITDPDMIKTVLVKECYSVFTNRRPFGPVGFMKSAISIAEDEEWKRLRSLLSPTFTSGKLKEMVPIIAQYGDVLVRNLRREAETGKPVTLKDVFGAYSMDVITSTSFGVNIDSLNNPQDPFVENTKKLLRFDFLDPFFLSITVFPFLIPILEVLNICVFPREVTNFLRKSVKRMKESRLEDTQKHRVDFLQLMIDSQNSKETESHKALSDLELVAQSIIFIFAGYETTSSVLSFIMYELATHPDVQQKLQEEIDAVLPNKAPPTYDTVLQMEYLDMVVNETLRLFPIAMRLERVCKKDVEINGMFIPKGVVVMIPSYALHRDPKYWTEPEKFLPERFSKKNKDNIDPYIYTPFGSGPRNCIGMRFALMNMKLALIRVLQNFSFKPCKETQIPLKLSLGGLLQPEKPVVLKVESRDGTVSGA
Procedure, shortened: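 Confluent HepG2/C3A cultures pre-incubated 4 hr with inhibitor or ethanol control, then given 50 µM testosterone. After 48 hr, medium extracted with ethyl acetate and 6-hydroxytestosterone measured as its trimethylsilyl ether by GC-MS. Percent inhibition reported as means and standard deviation.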

[5] = test system: Mus musculus; test: Enrichment in delta-tocopherol in FVB/N mouse bile assessed as tripling in delta-tocopherol/alpha-tocopherol ratio at 500 mg/kg in delta-tocopherol rich diet for 10 days; type: functional, organism-based; parameters: dose 500 mg/kg
[6] = target: T2, Cytochrome P450 3A4; test: Inhibition of human recombinant CYP3A4 expressed in insect cell microsome assessed as testosterone-6-hydroxylase activity at 4 uM after 60 mins; type: ADME, microsomes; conditions: recombinant enzyme, 1 h
Procedure, shortened: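 Insect-cell microsomes expressing only recombinant human CYP3A4 (20 pmol P450) incubated 60 min with 200 µM testosterone, 1 mM NADPH and 0.25% BSA in […], pH 7.4, with or without inhibitor. Reaction stopped with cold ethanol and extracted with hexane/MTBE (7:1). 6-OH-testosterone expressed as nmol per nmol membrane cholesterol.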

[7] = target: T3, CYP4F2 (Homo sapiens, UniProt P78329); test: Inhibition of CYP4F2-mediated gamma-tocopherol metabolism in human HepG2/C3A cells at 1.0 uM preincubated for 4 hrs and continued for 48 hrs; type: cell-based; conditions: probe gamma-tocopherol; procedure, shortened: as §1
T3 sequence (P78329 whole entry): T1 sequence (P78329 whole entry)

[8] = target: T3, CYP4F2; test: Inhibition of CYP4F2-mediated gamma-tocopherol metabolism in human HepG2/C3A cells at 20 nM preincubated for 4 hrs and continued for 48 hrs; type: cell-based; conditions: probe gamma-tocopherol; procedure, shortened: as §1

- Activity [1]: Active
- IC50 ([3]; read-out: ED50 (the source's name)): 1 nM
- Activity [4]: Active
- inhibition (INH) [6]: 90%
Compound: Cc1c(C)c2c(c(C)c1O)CC[C@@](C)(CCCCCCCCCn1ccnc1)O2
- Activity [2]: Active
- Activity [5]: Active

- inhibition at 48 h, 1 µM [7]: 36%
- Activity [4]: Active
Compound: Cc1c(C)c2c(c(C)c1O)CC[C@@](C)(CCCCCCCCCn1ccnn1)O2

- Activity [3]: Not Active
Compound: Cc1c(C)c2c(c(C)c1O)CC[C@@](C)(CCCCCCCCCn1nnc3ccccc31)O2

- inhibition at 48 h, 0.02 µM [8]: 42%
- Activity [4]: Active
Compound: Cc1c(C)c2c(c(C)c1O)CC[C@@](C)(CCCCCCCCCn1cncn1)O2

- Activity [3]: Not Active
Compound: Cc1c(C)c2c(c(C)c1O)CC[C@@](C)(CCCCCCCCCn1cnc3ccccc31)O2

- Activity [3]: Not Active
Compound: Cc1c(C)c2c(c(C)c1O)CC[C@@](C)(CCCCCCCCCn1nc3ccccc3n1)O2
